Measured values as given in ChEMBL document CHEMBL1129534, “Antitumor agents. 163. Three-dimensional quantitative structure-activity relationship study of 4'-O-demethylepipodophyllotoxin analogs using the modified CoMFA/q2-GRS approach” (J Med Chem, 1996).
Where “and” joins values, the source holds several entries; their conditions need not be identical. Equal entries are not always repeated.

Biological target: DNA topoisomerase II (Homo sapiens) (UniProt P11388+Q02880)
Assay: Compound tested for ability to form a cellular covalent topoisomerase II-DNA complex.
Type: functional
Summary of the method: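 Read-out is intracellular covalent topoisomerase II–DNA complex formation, scored as the percentage of cellular protein–DNA complex formed (PCPDCF). For CoMFA modelling the values were transformed to ln(PCPDCF + 1).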

Structure (SMILES) | Protein-DNA complex formation
COc1cc([C@@H]2c3cc4c(cc3[C@@H](Nc3cccc(F)c3)[C@H]3COC(=O)[C@H]23)OCO4)cc(OC)c1O | 158%
COc1cc([C@@H]2c3cc4c(cc3[C@@H](NCc3ccccc3)[C@H]3COC(=O)[C@H]23)OCO4)cc(OC)c1O | 181%
CCOC(=O)CC[C@H](NC(=O)c1ccc(N[C@@H]2c3cc4c(cc3[C@@H](c3cc(OC)c(O)c(OC)c3)[C@H]3C(=O)OC[C@@H]32)OCO4)cc1)C(=O)OCC | 83%
COc1cc([C@@H]2c3cc4c(cc3[C@@H](Nc3ccc(F)cc3)[C@H]3COC(=O)[C@H]23)OCO4)cc(OC)c1O | 213%
COc1cc([C@@H]2c3cc4c(cc3[C@@H](N[C@@H](C)CO)[C@H]3COC(=O)[C@H]23)OCO4)cc(OC)c1O | 162%
COc1cc([C@@H]2c3cc4c(cc3[C@@H](Nc3cccc(Br)c3)[C@H]3COC(=O)[C@H]23)OCO4)cc(OC)c1O | 62%
COc1cc([C@@H]2c3cc4c(cc3[C@@H](NC(=O)c3ccc(OC(C)=O)cc3)[C@H]3COC(=O)[C@H]23)OCO4)cc(OC)c1O | 137%
COc1cc(CN[C@@H]2c3cc4c(cc3[C@@H](c3cc(OC)c(O)c(OC)c3)[C@H]3C(=O)OC[C@@H]32)OCO4)cc(OC)c1 | 144%
COc1cc([C@@H]2c3cc4c(cc3[C@@H](NCc3cccc(F)c3)[C@H]3COC(=O)[C@H]23)OCO4)cc(OC)c1O | 216%
COc1cc([C@@H]2c3cc4c(cc3[C@H](NCCO)[C@H]3COC(=O)[C@H]23)OCO4)cc(OC)c1O | 0%
COc1cc([C@@H]2c3cc4c(cc3[C@@H](Nc3cc([N+](=O)[O-])ccc3O)[C@H]3COC(=O)[C@H]23)OCO4)cc(OC)c1O | 15%
COc1cc([C@@H]2c3cc4c(cc3[C@@H](NCCCN(C)C)[C@H]3COC(=O)[C@H]23)OCO4)cc(OC)c1O | 186% and 179%

Further lines, results first:

Protein-DNA complex formation | Structure (SMILES)
100% | COc1cc([C@@H]2c3cc4c(cc3[C@@H](OC(=O)c3cccc(N)c3)[C@H]3COC(=O)[C@H]23)OCO4)cc(OC)c1O
57% | COc1cc([C@@H]2c3cc4c(cc3[C@@H](Oc3ccc(F)cc3)[C@H]3COC(=O)[C@H]23)OCO4)cc(OC)c1O
137% | COc1cc([C@@H]2c3cc4c(cc3[C@@H](Nc3cccc(C#N)c3)[C@H]3COC(=O)[C@H]23)OCO4)cc(OC)c1O
11% | COc1cc([C@@H]2c3cc4c(cc3[C@@H](Nc3cc(N)ccc3O)[C@H]3COC(=O)[C@H]23)OCO4)cc(OC)c1O
128% | COc1cc([C@@H]2c3cc4c(cc3[C@@H](NC(=O)c3ccccc3F)[C@H]3COC(=O)[C@H]23)OCO4)cc(OC)c1O
160% | COc1cc([C@@H]2c3cc4c(cc3[C@@H](NC(=O)c3ccc([N+](=O)[O-])cc3)[C@H]3COC(=O)[C@H]23)OCO4)cc(OC)c1O
64% | COc1cc([C@@H]2c3cc4c(cc3[C@@H](Nc3ccc(I)cc3)[C@H]3COC(=O)[C@H]23)OCO4)cc(OC)c1O
177% | COc1cc([C@@H]2c3cc4c(cc3[C@@H](NC(=O)c3ccccc3)[C@H]3COC(=O)[C@H]23)OCO4)cc(OC)c1O
69.7% | CCCN[C@@H]1c2cc3c(cc2[C@@H](c2cc(OC)c(O)c(OC)c2)[C@H]2C(=O)OC[C@@H]21)OCO3
230% | COc1cc([C@@H]2c3cc4c(cc3[C@@H](Nc3cccc([N+](=O)[O-])c3)[C@H]3COC(=O)[C@H]23)OCO4)cc(OC)c1O
159% | COc1cc([C@@H]2c3cc4c(cc3[C@@H](NCc3cccc(Cl)c3)[C@H]3COC(=O)[C@H]23)OCO4)cc(OC)c1O
151% | COc1cc([C@@H]2c3cc4c(cc3[C@@H](Nc3ccccc3O)[C@H]3COC(=O)[C@H]23)OCO4)cc(OC)c1O
34% | COc1cc([C@@H]2c3cc4c(cc3[C@@H](Oc3ccc(O)cc3)[C@H]3COC(=O)[C@H]23)OCO4)cc(OC)c1O
140% | COc1cc([C@@H]2c3cc4c(cc3[C@@H](Nc3cccc(N)c3)[C@H]3COC(=O)[C@H]23)OCO4)cc(OC)c1O
